PGC1a acetyl inh – PGC1a acetylation modulation, inhibitor mode. inhibition, % at 15.6 µM. U2OS PGC1a acetylation, AlphaScreen anti-acetyl-lysine; with virally co-expressed GCN5 acetyltransferase. AID 651687. 350,000 compounds, 0.17% hits;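 active means every replicate shows inhibition of at least 40%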
FGF22 binding – shifts melting point of recombinant human FGF22; Q9HCT0; recombinant FGF22 thermal shift, SYPRO orange fluorescence; percent of sucrose octasulfate shift, DMSO zero; activity (Tm shift, normalised), % at 9.99 µM; 340,000 compounds, 1.5% hits; AID 651658;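 active means mean Tm shift, scaled 0 neutral to 100 positive control, at about 1.3% or above, every replicate too, limit read from the data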
SIRT5 block – sirtuin-5 (human) deacylase inhibition; Purified SirT5, succinyl-peptide AMC, trypsin-coupled fluorescence; 330,000 compounds, 1.1% hits; inhibition, % at 15 µM; Q9NXA8; in the data active means inhibition above about 15%
FN deposit inh – fibronectin deposition inhibition; AH1F fibroblasts, Alexa488-fibronectin deposition fluorescence, overnight; inhibition, % at 12.6 µM; 350,000 compounds, 0.086% hits; AID 743247;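 active means mean inhibition across replicates of 30% or more, regardless of how many single replicates reach that level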
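Material – AH1F fibroblast monolayer, labelled fibronectin deposition · Reagent – labelled fibronectin 24 nM · Timing – 1 h adhesion, overnight exposure · Measured by – fluorescence at 485 nm excitation, 525 nm emission · Read-out – inhibition of fibronectin deposition signal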
ERAP1 HTS inh – inhibitors of human ERAP1 aminopeptidase; 340,000 compounds, 0.15% hits; recombinant ERAP1, Leu-AMC fluorescence, 60 min; Q9NZ08; inhibition, % at 10.7 µM;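 active means mean replicate inhibition of at least 30%, or all replicates individually reaching that 30% level; inactive means mean below 30% and not every replicate reaching it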
Of the large screens only hits and unclear results are named; the others gave an inactive call; ! = a repeat was not active. Shown are actives, neighbours in structure and some others; about 2.2% of the full set was active somewhere.

COc1ccccc1CNC(=O)C[C@H]1CC[C@@H](NC(C)=O)[C@H](CO)O1	none
O=C(Cc1ccccc1)c1c[nH]c(C(=O)NCc2ccncc2)c1	FGF22 binding 43.4 (no result: FN deposit inh)
C[C@@H]1CN([C@H](C)CO)C(=O)CCCn2nncc2CO[C@H]1CN(C)Cc1cccnc1	SIRT5 block 17.5!
CN1CCN(CCC(=O)N/N=C/c2cc([N+](=O)[O-])ccc2OC(F)F)CC1	SIRT5 block 23
COc1ccc2nc(C)cc(N/N=C/c3ccc(F)cc3)c2c1	PGC1a acetyl inh 94
C[C@H]1CN([C@@H](C)CO)C(=O)Cc2cc(NC(=O)Nc3ccc(F)cc3)ccc2O[C@@H]1CN(C)S(C)(=O)=O	SIRT5 block 17.8
Cc1ccc(S(=O)(=O)N(C)C[C@H]2Oc3ccc(NC(=O)Cc4ccccc4)cc3C(=O)N([C@@H](C)CO)C[C@@H]2C)cc1	none (no result: FN deposit inh)
CO[C@@H]1CN(C)C(=O)c2ccc(NS(C)(=O)=O)cc2OC[C@@H](C)N(Cc2nccs2)C[C@H]1C	SIRT5 block 20
Cc1ccc(S(=O)(=O)N(C)C[C@@H]2Oc3c(NC(=O)Nc4ccc5c(c4)OCO5)cccc3C(=O)N([C@@H](C)CO)C[C@H]2C)cc1	none (no result: FN deposit inh)
Cc1c([N+](=O)[O-])cc(C(=O)Nc2ccc(NC(=O)c3ccco3)cc2)cc1[N+](=O)[O-]	SIRT5 block 19.3
COc1ccc(-c2coc3cc(O)cc(O)c3c2=O)cc1	FGF22 binding 2.2
CCOc1ccc2cc(C#N)c(SCC(=O)N3CCC(C)CC3)nc2c1	none (no result: FGF22 binding, SIRT5 block, ERAP1 HTS inh)
COC(=O)[C@]12CCCCC=C1N(Cc1ccccc1)C(=O)[C@H](CC(=O)NCCCCc1ccccc1)C2	SIRT5 block 17 (no result: PGC1a acetyl inh, FN deposit inh, ERAP1 HTS inh)
CCN1CCN(CC(=O)c2cc(Cl)ccc2Cl)CC1	FGF22 binding 43.2 (no result: PGC1a acetyl inh)
CNC[C@H]1OCCCC[C@@H](C)Oc2ccc(NS(=O)(=O)c3cccs3)cc2C(=O)N([C@@H](C)CO)C[C@H]1C	none (no result: FN deposit inh)
C[C@H]1CN([C@@H](C)CO)C(=O)c2cc(NC(=O)Nc3ccc(C(F)(F)F)cc3)ccc2O[C@H]1CN(C)S(=O)(=O)c1ccc(Cl)cc1	SIRT5 block 23.2
C=CCc1cc(OC)ccc1OCCN1CC(C)OC(C)C1 (stereo not given)	SIRT5 block 102
C[C@H](CO)N1C[C@H](C)[C@@H](CN(C)Cc2ccc(C(F)(F)F)cc2)Oc2ccc(NS(C)(=O)=O)cc2CC1=O	SIRT5 block 16.5
CC=Cc1ccc2n(c1=O)C[C@@H]1[C@@H](CO)[C@H](C(=O)N3CCC(Cc4ccccc4)CC3)N(CCC)[C@H]21 (mixture of isomers)	none (no result: PGC1a acetyl inh, FGF22 binding, FN deposit inh)
CN(C)C(=O)C[C@@H]1CC[C@@H]2[C@H](COc3ccc(NC(=O)c4ccc(F)c(F)c4)cc3C(=O)N2C)O1	SIRT5 block 16
CCC(=O)N1[C@H](CO)[C@@H]2c3ccccc3N(C(=O)c3ccccc3F)C[C@@H]21	none (no result: FN deposit inh)
CO[C@@H]1CN(C)C(=O)c2ccc(NC(=O)Nc3c(C)noc3C)cc2OC[C@H](C)N(CC2CC2)C[C@@H]1C	PGC1a acetyl inh 101
C[C@H](CO)N1C[C@H](C)[C@H](CN(C)Cc2cccc(C(F)(F)F)c2)Oc2ncc(C#Cc3ccc(F)cc3)cc2C1=O	none
COc1cccc(CNC(=O)C2(C)CCCN2C(=O)C(C)C)c1 (stereo not given)	none
C[C@@H]1CN([C@@H](C)CO)C(=O)c2cc(NS(=O)(=O)c3cn(C)cn3)ccc2O[C@H]1CN(C)C(=O)Nc1ccc(C(F)(F)F)cc1	none
C[C@@H]1CN([C@@H](C)CO)C(=O)c2cccc(NC(=O)Nc3ccccc3)c2O[C@H]1CN(C)C(=O)Nc1ccc(F)cc1	none (no result: FN deposit inh)
Cc1cc(C([O-])=C(C(=S)Nc2ccc(F)cc2)[n+]2ccccc2)c(C)n1-c1ccc(F)cc1	none
COc1ccc(C(=O)OCCN2CCCCC2)cc1	SIRT5 block 25.0 (no result: PGC1a acetyl inh, FN deposit inh)
CN(C)CCCNC(=O)C[C@@H]1CC[C@@H]2[C@@H](COc3ccc(NC(=O)c4cccc(F)c4)cc3C(=O)N2C)O1	none (no result: FGF22 binding)
Cc1ccc(NC(=O)c2ccccc2Cl)cc1-n1cnnn1	FGF22 binding 43.6 (no result: PGC1a acetyl inh)
CCCS(=O)(=O)NC(=O)C1(C)CCN(C(=O)c2c(F)cccc2F)C1 (stereo not given)	none (no result: SIRT5 block, FN deposit inh)
CN(C)/C=C1\C(=O)N(c2ccc(Cl)c(Cl)c2)CS1(=O)=O	FGF22 binding 43 (no result: PGC1a acetyl inh)
O=C(NCc1cc(F)cc(F)c1)[C@@H]1[C@@H](CO)[C@@H]2Cn3c(cccc3=O)[C@H]1N2C(=O)c1cnccn1	none (no result: PGC1a acetyl inh)
C[C@@H]1CCCCO[C@H](CN(C)S(=O)(=O)c2ccc(Cl)cc2)[C@@H](C)CN([C@@H](C)CO)C(=O)c2cc(NS(=O)(=O)c3ccc(F)cc3)ccc2O1	none
COc1cccc(Nc2nc(CN3CCOCC3)nc3sc4c(c23)CCCC4)c1	SIRT5 block 22 (no result: PGC1a acetyl inh)
CCc1n[nH]c(=S)n1/N=C/C(C)=C\c1ccccc1	none (no result: PGC1a acetyl inh)
CCC(=O)N1CC2(C1)[C@@H](c1ccccc1)[C@H](CO)N2CCC(F)(F)F	none (no result: FN deposit inh)
CS(=O)(=O)N1[C@@H]2CN(CC(F)(F)F)C[C@H]1C2c1ccccc1 (stereo not given in full)	none (no result: PGC1a acetyl inh, FGF22 binding, SIRT5 block, ERAP1 HTS inh)
O=[N+]([O-])c1ccc(S(=O)Cc2ccccc2)c([N+](=O)[O-])c1 (stereo not given)	FN deposit inh 36.7 (no result: PGC1a acetyl inh)
CCOC(=O)C1CCN(C2=C(NS(=O)(=O)c3ccc(Br)cc3)C(=O)c3ccccc3C2=O)CC1	SIRT5 block 23 (no result: PGC1a acetyl inh)
COc1ccc(S(=O)(=O)Nc2ccc3c(c2)C(=O)N([C@@H](C)CO)C[C@H](C)[C@@H](CN(C)C(=O)Nc2cccc4ccccc24)O3)cc1	none (no result: FN deposit inh)
COC(CN1CCc2c(C)nc3c(C#N)cnn3c21)OC	SIRT5 block 17
COc1ccccc1S(=O)(=O)N[C@H]1CC[C@@H](CC(=O)N2CCOCC2)O[C@@H]1CO	none (no result: FN deposit inh)
O=C(C[C@H]1C[C@@H]2c3cc(NS(=O)(=O)c4ccc(F)cc4)ccc3O[C@@H]2[C@H](CO)O1)NCC1CC1	none (no result: SIRT5 block, ERAP1 HTS inh)
C[C@@H]1CN([C@H](C)CO)C(=O)c2cc(NC(=O)c3ccncc3)ccc2O[C@@H]1CN(C)C(=O)NC1CCCCC1	none (no result: FN deposit inh)
C[C@@H]1CN([C@H](C)CO)C(=O)c2cc(C#C[C@@H](C)O)cnc2O[C@H]1CN(C)Cc1cccc(F)c1	none
COC(=O)[C@@H]1CCCN1C(=O)CCc1nnc(CCC2CCCCC2)o1	FGF22 binding 43.1 (no result: PGC1a acetyl inh)
COC(=O)Cn1c2[n+](c3ccccc31)CC(O)CS2 (stereo not given)	none (no result: FGF22 binding, SIRT5 block, FN deposit inh, ERAP1 HTS inh)
COc1ccc(NC(=O)Nc2ccc3c(c2)CC(=O)N([C@H](C)CO)C[C@@H](C)[C@H](CN(C)Cc2ccc(-c4ccccc4)cc2)O3)cc1	none (no result: FN deposit inh)
CCOc1cc(/C=C2\SC(N)=NC2=O)ccc1O	none (no result: ERAP1 HTS inh)
COc1cccc(N)c1	none (no result: PGC1a acetyl inh, SIRT5 block, FN deposit inh, ERAP1 HTS inh)
COC(=O)c1ccc2nc(-c3ccc(OC)c(OC)c3)c(Cc3ccccc3C(F)(F)F)n2c1	SIRT5 block 22 (no result: PGC1a acetyl inh)
Cc1ccccc1-n1c(=S)[nH]c2nc3c(cc2c1=O)CCCC3	FGF22 binding 43 (no result: PGC1a acetyl inh)

From PubChem BioAssay
